Assay results taken from ChEMBL document CHEMBL1141807, “New phenolic and quinone-methide triterpenes from Maytenus amazonica” (J Nat Prod, 1999).
In brackets after ≈: the same amount, converted by molar mass.

Columns and labels:
[1] = test system: P388; assay: Cytotoxicity against mouse P388 ATCC CCL-46 cells; type: functional, cell-based
Method in brief: (§1)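 Lines maintained in log-phase growth in EMEM/neaa with 5% fetal calf serum, 10-2 M sodium bicarbonate, 0.1 g/L penicillin G and 0.1 g/L streptomycin sulfate. P-388 grown as suspension culture; A-549, HT-29 and MEL-28 as monolayers. Compounds dissolved in DMSO–MeOH (1:9). Read-out IC50 in µg/mL.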

[2] = test system: HT-29; assay: Cytotoxicity against human HT-29 ATCC HTB-38 cells; type: functional, cell-based; method in brief: as §1
[3] = test system: A549; assay: Cytotoxicity against human A549 ATCC CCl-185 cells; type: functional, cell-based; method in brief: as §1
[4] = Cytotoxicity against human SK MEL28 ATCC HTB-72 cells; type: functional, cell-based; conditions: SK-MEL-28; method in brief: as §1
[5] = target: Aldo-keto reductase family 1 member B1 (Homo sapiens, UniProt P15121); assay: Inhibition of human recombinant aldose reductase
Method in brief: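 Recombinant human aldose reductase, purified by a published method. In vitro inhibition measured by a modified version of that method. Values given as IC50 in µg/mL.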

| IC50 [5] | Structure (SMILES) | IC50 [1] | IC50 [2] | IC50 [3] | IC50 [4] |
| --- | --- | --- | --- | --- | --- |
| 57.5 µM | C[C@@H]1C[C@@H]2[C@@](C)(CC[C@@]3(C)[C@@]2(C)CC=C2c4cc(O)c(O)c(C=O)c4C=C[C@]23C)CC1=O | 10 µg/mL (≈ 23 µM) | 10 µg/mL (≈ 23 µM) | 10 µg/mL (≈ 23 µM) | 10 µg/mL (≈ 23 µM) |
| 57 µM | CC1=C(O)C(=O)C=C2C1=C[C@H](O)[C@@H]1[C@@]2(C)CC[C@@]2(C)[C@@H]3C[C@@H](C)C(=O)C[C@]3(C)CC[C@]12C | 5 µg/mL (≈ 11.4 µM) | 5 µg/mL (≈ 11.4 µM) | 5 µg/mL (≈ 11.4 µM) | 5 µg/mL (≈ 11.4 µM) |
| 57.3 µM | CC1=C(O)C(=O)C=C2C1=CC(=O)[C@@H]1[C@@]2(C)CC[C@@]2(C)[C@@H]3C[C@@H](C)C(=O)C[C@]3(C)CC[C@]12C [AMAZOQUINONE] | 2.5 µg/mL (≈ 5.73 µM) | 5 µg/mL (≈ 11.5 µM) | 5 µg/mL (≈ 11.5 µM) | 5 µg/mL (≈ 11.5 µM) |

| Structure (SMILES) | IC50 [5] | IC50 [1] | IC50 [2] | IC50 [3] | IC50 [4] |
| --- | --- | --- | --- | --- | --- |
| Cc1c(O)c(O)cc2c1C(=O)C[C@@H]1[C@@]2(C)CC[C@@]2(C)[C@@H]3C[C@@H](C)C(=O)C[C@]3(C)CC[C@]12C | 57 µM | 5 µg/mL (≈ 11.4 µM) | 10 µg/mL (≈ 22.8 µM) | 5 µg/mL (≈ 11.4 µM) | 10 µg/mL (≈ 22.8 µM) |
